Experimental data from ChEMBL document CHEMBL1143896, “Discovery of piperazinylimidazo[1,2-a]pyridines as novel S4 binding elements for orally active factor Xa inhibitors” (Bioorg Med Chem, 2008).
The source made the active and inactive calls. No cut-off for these calls is given here.

Key:
CYP3A4 = CYP3A4 (Homo sapiens, UniProt P08684); assay: Inhibition of human CYP3A4 at 10 uM; format: ADME
In short: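 CYP3A4 from human B-lymphoblastoid cells expressing the enzyme (10 nM) is incubated with 100 µM testosterone and 10 µM compound for 30 min at 37 °C. 6β-Hydroxytestosterone is measured by HPLC-UV and reported as % inhibition.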

Coagulation factor X = Coagulation factor X (Homo sapiens, UniProt P00742); assay: Inhibition of human factor 10a
Mus musculus [1] = assay: Ex vivo anticoagulant potency in ICR mouse blood assessed as prothrombin time at 30 mg/kg, po after 1 hr relative to control; format: functional
In short: (§1)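 Male ICR mice (30–35 g) are fasted >12 h and dosed orally as a suspension in 0.5% methylcellulose; controls get vehicle. At 1 h, blood is drawn from the abdominal aorta under pentobarbital (50 mg/kg ip) into 3.8% citrate (9:1). Plasma is spun at 1000g for 10 min, preincubated 4 min at 37 °C, clotted with thromboplastin and timed. The read-out is the clotting-time ratio versus vehicle controls.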

Plasma [2] = assay: Anticoagulant potency in ICR mouse plasma assessed as concentration required to double prothrombin time; format: functional
Plasma [3] = assay: Anticoagulant potency in human plasma assessed as concentration required to double prothrombin time; format: functional
In short: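 Compound in DMSO is added to normal human plasma (3% v/v) and preincubated 4 min at 37 °C. Clotting is started with thromboplastin and timed on an automatic coagulometer. Prolongation is measured against a DMSO control. The concentration that doubles clotting time comes from a least-squares regression, as a mean of duplicate measurements.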

Mus musculus [4] = assay: Ex vivo anticoagulant potency in ICR mouse blood assessed as 1.1 times prolongation of prothrombin time at 30 mg/kg, po after 1 hr relative to control; format: functional, organism-based; set-up: dose 30 mg/kg; in short: as §1
Mus musculus [5] = assay: Ex vivo anticoagulant potency in ICR mouse blood assessed as 1.4 times prolongation of prothrombin time at 100 mg/kg, po after 1 hr relative to control; format: functional, organism-based; set-up: dose 100 mg/kg; in short: as §1
[6] = AUC in cynomolgus monkey at 3 mg/kg, po; format: ADME, organism-based, Macaca fascicularis; set-up: dose 3 mg/kg, route oral; conditions: plasma
In short: (§2)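 Fasted male cynomolgus monkeys (n = 3) are dosed iv in DMA/PEG400 or orally as a 0.5% methylcellulose suspension. Femoral vein blood is taken up to 24 h (from 5 min iv, from 15 min po). Plasma is deproteinized with acetonitrile, diluted with 0.01 mol/L ammonium formate at pH 3.0, and measured by LC/MS/MS. Values are means ± SD of three.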

[7] = Total clearance in cynomolgus monkey at 0.3 mg/kg, iv; format: ADME, organism-based, Macaca fascicularis; set-up: dose 0.3 mg/kg, route intravenous; conditions: in vivo; in short: as §2
[8] = Mean residence time in cynomolgus monkey at 0.3 mg/kg, iv; format: ADME, organism-based, Macaca fascicularis; set-up: dose 0.3 mg/kg, route intravenous; conditions: in vivo; in short: as §2
[9] = AUC in cynomolgus monkey at 0.3 mg/kg, iv; format: ADME, organism-based, Macaca fascicularis; set-up: dose 0.3 mg/kg, route intravenous; conditions: plasma; in short: as §2
Prothrombin = Prothrombin (Homo sapiens, UniProt P00734); assay: Inhibition of human thrombin after 30 mins
In short: (§3)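 Human proteases are incubated with compound for 30 min at 37 °C. Enzyme and substrate pairs are: thrombin 0.080 U/mL with S-2366; trypsin 0.040 µg/mL with S-2222; plasmin 0.040 U/mL with S-2366; kallikrein 0.020 U/mL with S-2302; t-PA 4000 U/mL with S-2288. p-Nitroanilide release is followed continuously for 5 min at 405 nm. Ki comes from Lineweaver–Burk plots at varied substrate levels, as means of three determinations.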

[10] = Cmax in cynomolgus monkey at 3 mg/kg, po; format: ADME, organism-based, Macaca fascicularis; set-up: dose 3 mg/kg, route oral; conditions: in vivo; in short: as §2
Plasminogen = Plasminogen (Homo sapiens, UniProt P00747); assay: Inhibition of human plasmin after 30 mins; in short: as §3
Trypsin = Trypsin (Homo sapiens, UniProt P07477+P07478+P35030); assay: Inhibition of human trypsin after 30 mins; format: protein assay; in short: as §3
Plasma kallikrein = Plasma kallikrein (Homo sapiens, UniProt P03952); assay: Inhibition of human kallikrein after 30 mins; in short: as §3
[11] = Oral bioavailability in cynomolgus monkey at 3 mg/kg; format: ADME, organism-based, Macaca fascicularis; conditions: in vivo; in short: as §2
[12] = Mean residence time in cynomolgus monkey at 3 mg/kg, po; format: ADME, organism-based, Macaca fascicularis; set-up: dose 3 mg/kg, route oral; conditions: in vivo; in short: as §2
[13] = target: Tissue-type plasminogen activator (Homo sapiens, UniProt P00750); assay: Inhibition of human tPA after 30 mins; in short: as §3
[14] = Volume of distribution at steady state in cynomolgus monkey at 0.3 mg/kg, iv; format: ADME, organism-based, Macaca fascicularis; set-up: dose 0.3 mg/kg, route intravenous; conditions: in vivo, read-out: Vdss; in short: as §2
[15] = Tmax in cynomolgus monkey at 3 mg/kg, po; format: ADME, organism-based, Macaca fascicularis; set-up: dose 3 mg/kg, route oral; conditions: in vivo; in short: as §2
[16] = Drug concentration in cynomolgus monkey at 0.3 mg/kg, iv after 5 mins; format: ADME, organism-based, Macaca fascicularis; set-up: dose 0.3 mg/kg, route intravenous; conditions: in vivo, read-out: Drug uptake; in short: as §2

Sequence of Coagulation factor X (P00742 41-179 limits assumed): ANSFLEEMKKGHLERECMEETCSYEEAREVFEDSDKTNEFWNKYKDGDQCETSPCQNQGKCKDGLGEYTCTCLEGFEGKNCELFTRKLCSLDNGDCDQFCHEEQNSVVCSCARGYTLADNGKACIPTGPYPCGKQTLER
Sequence of Coagulation factor X (P00742 235-488 limits assumed): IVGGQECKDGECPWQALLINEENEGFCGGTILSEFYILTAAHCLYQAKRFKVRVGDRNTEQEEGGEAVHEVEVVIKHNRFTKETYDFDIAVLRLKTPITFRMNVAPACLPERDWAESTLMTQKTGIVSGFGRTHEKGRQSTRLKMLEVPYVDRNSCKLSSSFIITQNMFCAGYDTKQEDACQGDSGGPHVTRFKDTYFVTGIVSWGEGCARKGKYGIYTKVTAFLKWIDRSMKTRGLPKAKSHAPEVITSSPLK
Sequence of CYP3A4 (P08684 whole entry): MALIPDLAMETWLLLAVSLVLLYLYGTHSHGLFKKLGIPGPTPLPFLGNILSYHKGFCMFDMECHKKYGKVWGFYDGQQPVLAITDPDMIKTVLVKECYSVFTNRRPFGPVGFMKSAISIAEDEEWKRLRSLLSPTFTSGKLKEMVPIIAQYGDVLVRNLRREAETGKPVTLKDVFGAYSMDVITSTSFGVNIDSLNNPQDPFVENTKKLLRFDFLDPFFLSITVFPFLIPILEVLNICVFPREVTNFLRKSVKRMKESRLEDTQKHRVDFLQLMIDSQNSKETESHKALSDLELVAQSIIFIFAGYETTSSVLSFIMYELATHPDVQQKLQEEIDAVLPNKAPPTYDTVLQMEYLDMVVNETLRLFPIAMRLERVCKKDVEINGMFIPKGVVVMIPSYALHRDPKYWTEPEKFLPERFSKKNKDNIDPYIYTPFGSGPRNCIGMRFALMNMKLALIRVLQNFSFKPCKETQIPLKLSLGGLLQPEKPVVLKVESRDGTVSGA
Sequence of Plasminogen (P00747 97-580 limits assumed): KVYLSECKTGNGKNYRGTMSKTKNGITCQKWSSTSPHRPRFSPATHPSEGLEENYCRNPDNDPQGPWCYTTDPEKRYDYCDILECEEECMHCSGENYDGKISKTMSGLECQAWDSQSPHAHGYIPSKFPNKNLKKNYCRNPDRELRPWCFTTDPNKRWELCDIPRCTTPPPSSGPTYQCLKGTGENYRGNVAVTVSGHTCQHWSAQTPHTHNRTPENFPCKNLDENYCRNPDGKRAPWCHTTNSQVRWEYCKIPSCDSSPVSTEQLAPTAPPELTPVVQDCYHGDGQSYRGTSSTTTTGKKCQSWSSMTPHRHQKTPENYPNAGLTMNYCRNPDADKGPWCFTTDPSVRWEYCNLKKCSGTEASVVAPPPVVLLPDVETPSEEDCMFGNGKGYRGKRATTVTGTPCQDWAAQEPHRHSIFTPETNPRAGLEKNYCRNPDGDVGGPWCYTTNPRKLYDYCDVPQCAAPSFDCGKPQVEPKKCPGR
Sequence of Plasminogen (P00747 581-810 limits assumed): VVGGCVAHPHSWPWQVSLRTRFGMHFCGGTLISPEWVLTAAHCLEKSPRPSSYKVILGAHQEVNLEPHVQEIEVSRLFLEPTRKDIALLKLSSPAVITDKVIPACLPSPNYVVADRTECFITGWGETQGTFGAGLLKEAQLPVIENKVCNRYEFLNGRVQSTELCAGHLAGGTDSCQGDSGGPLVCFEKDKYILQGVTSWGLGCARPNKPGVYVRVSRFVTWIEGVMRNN
Sequence of Plasma kallikrein (P03952 20-390 limits assumed): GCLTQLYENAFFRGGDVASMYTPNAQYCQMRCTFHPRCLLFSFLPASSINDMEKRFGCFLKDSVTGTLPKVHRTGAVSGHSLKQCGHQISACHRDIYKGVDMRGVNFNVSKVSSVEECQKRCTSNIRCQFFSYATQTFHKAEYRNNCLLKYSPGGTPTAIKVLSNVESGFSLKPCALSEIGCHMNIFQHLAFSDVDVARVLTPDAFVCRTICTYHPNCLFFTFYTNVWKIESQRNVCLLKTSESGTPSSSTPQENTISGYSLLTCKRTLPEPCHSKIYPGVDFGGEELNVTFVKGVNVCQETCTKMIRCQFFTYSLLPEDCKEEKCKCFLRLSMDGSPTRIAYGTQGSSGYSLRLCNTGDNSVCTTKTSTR
Sequence of Plasma kallikrein (P03952 391-638 limits assumed): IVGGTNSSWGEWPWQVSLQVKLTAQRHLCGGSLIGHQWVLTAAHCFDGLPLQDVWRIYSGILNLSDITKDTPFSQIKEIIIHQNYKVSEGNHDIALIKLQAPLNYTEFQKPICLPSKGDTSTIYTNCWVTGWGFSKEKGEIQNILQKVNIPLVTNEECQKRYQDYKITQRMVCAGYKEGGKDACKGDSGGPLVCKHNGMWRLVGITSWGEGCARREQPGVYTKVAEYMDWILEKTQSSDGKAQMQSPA
Sequence of Tissue-type plasminogen activator (P00750 whole entry): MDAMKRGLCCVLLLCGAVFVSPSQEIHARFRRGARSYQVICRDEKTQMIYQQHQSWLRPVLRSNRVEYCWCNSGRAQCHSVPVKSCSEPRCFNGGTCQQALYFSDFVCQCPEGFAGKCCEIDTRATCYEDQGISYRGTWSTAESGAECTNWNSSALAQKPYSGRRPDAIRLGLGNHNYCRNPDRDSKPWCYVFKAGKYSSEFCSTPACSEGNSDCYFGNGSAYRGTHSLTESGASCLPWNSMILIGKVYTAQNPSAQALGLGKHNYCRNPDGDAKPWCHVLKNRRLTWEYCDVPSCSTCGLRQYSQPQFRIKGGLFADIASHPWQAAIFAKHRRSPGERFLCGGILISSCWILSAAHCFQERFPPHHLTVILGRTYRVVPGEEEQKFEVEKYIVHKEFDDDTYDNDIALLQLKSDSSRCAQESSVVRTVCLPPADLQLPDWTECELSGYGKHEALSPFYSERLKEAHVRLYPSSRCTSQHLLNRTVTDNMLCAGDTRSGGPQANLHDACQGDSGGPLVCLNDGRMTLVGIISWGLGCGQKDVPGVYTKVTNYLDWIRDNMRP

inhibition at 10 µM (CYP3A4) [%]	IC50 (Coagulation factor X) [nM]	SMILES	Ratio (Mus musculus [1])	2PT (Plasma [2]) [µM]	2PT (Plasma [3]) [µM]	other results
23	20	CC(O)c1cn2c(N3CCN(C(=O)CCS(=O)(=O)c4ccc5cc(Cl)ccc5c4)CC3)cccc2n1 (stereo not given)	2.5	1.8	1.2	–
–	78	O=C(CCS(=O)(=O)c1ccc2cc(Cl)ccc2c1)N1CCN(c2ccn3ccnc3c2)CC1	–	–	2.2	–
–	29	O=C(CCS(=O)(=O)c1ccc2cc(Cl)ccc2c1)N1CCN(c2cccc3ncc(CO)n23)CC1	–	–	1.7	–
–	840	CN(C(=O)CCS(=O)(=O)c1ccc2cc(Cl)ccc2c1)C1CCN(c2cccc3nccn23)CC1	–	–	–	–
58	12	Cc1cn2c(N3CCN(C(=O)CCS(=O)(=O)c4ccc5cc(Cl)ccc5c4)CC3)cccc2n1	2.9	1.3	0.96	–
–	57	CN(C)C(=O)Cc1cn2c(N3CCN(C(=O)CCS(=O)(=O)c4ccc5cc(Cl)ccc5c4)CC3)cccc2n1	–	–	2.5	–
–	93	CCOC(=O)Cc1cn2c(N3CCN(C(=O)CCS(=O)(=O)c4ccc5cc(Cl)ccc5c4)CC3)cccc2n1	–	–	5.1	–
52	35	Nc1cnc2cccc(N3CCN(C(=O)CCS(=O)(=O)c4ccc5cc(Cl)ccc5c4)CC3)n12	2.4	1.5	0.73	–
–	–	CC(=N)N1CC[C@H](Oc2ccc([C@H](Cc3ccc4ccc(C(=N)N)cc4c3)C(=O)O)cc2)C1 [DX-9065A]	–	–	0.81	Activity (Mus musculus [4]): Active; Activity (Mus musculus [5]): Active
33	18	CC(O)Cc1cn2c(N3CCN(C(=O)CCS(=O)(=O)c4ccc5cc(Cl)ccc5c4)CC3)cccc2n1 (stereo not given)	3.2	1.5	1.1	–
–	24	O=C(CCS(=O)(=O)c1ccc2cc(Cl)ccc2c1)N1CCN(c2cccc3ncc([N+](=O)[O-])n23)CC1	–	–	3.6	–
–	87	O=C(CCS(=O)(=O)c1ccc2cc(Cl)ccc2c1)N1CCN(c2ccc3nccn3c2)CC1	–	–	2.9	–
45	21	O=C(CCS(=O)(=O)c1ccc2cc(Cl)ccc2c1)N1CCN(c2cccc3nccn23)CC1	2.5	1.7	1.4	–
–	45	NC(=O)Cc1cn2c(N3CCN(C(=O)CCS(=O)(=O)c4ccc5cc(Cl)ccc5c4)CC3)cccc2n1	–	–	2.1	–
15	9	O=C(CCS(=O)(=O)c1ccc2cc(Cl)ccc2c1)N1CCN(c2cccc3nc(CO)cn23)CC1	1.3	1.4	1.4	AUC [6]: 2260 ng·h/mL; clearance [7]: 7.33 mL/min/kg; MRT [8]: 1.97 h; AUC [9]: 730 ng·h/mL; Ki (Prothrombin): 960 nM; Ki (Coagulation factor X): 8 nM; Cmax [10]: 500 ng/mL; Ki (Plasminogen): > 60000 nM; Ki (Trypsin): > 60000 nM; Ki (Plasma kallikrein): 14000 nM; bioavailability [11]: 30.5%; MRT [12]: 3.6 h; Ki [13]: > 60000 nM; Vd [14]: 0.81 L/kg; Tmax [15]: 1.33 h; concentration at 5 min [16]: 540 ng/mL
26	22	CC(C)(O)Cc1cn2c(N3CCN(C(=O)CCS(=O)(=O)c4ccc5cc(Cl)ccc5c4)CC3)cccc2n1	2.4	1.7	0.86	–
–	41	CNC(=O)Cc1cn2c(N3CCN(C(=O)CCS(=O)(=O)c4ccc5cc(Cl)ccc5c4)CC3)cccc2n1	–	–	2	–
–	24	CC(=O)Nc1cnc2cccc(N3CCN(C(=O)CCS(=O)(=O)c4ccc5cc(Cl)ccc5c4)CC3)n12	–	–	1.8	–
–	18	CC(C)(O)c1cn2c(N3CCN(C(=O)CCS(=O)(=O)c4ccc5cc(Cl)ccc5c4)CC3)cccc2n1	–	–	2.1	–
